Test results taken from ChEMBL document CHEMBL1155468, “Syntheses and evaluation of anticonvulsant profile and teratogenicity of novel amide derivatives of branched aliphatic carboxylic acids with 4-aminobenzensulfonamide” (J Med Chem, 2010).
Calls of active or inactive are those of the source. No cut-off for these calls is given here.

Columns and labels:
[1] = test system: Mus musculus; experiment: Neurotoxicity in CF1 albino mouse assessed as motor impairment at 30 mg/kg, ip after 0.5 hrs; format: toxicity, organism-based; design: dose 30 mg/kg, route intraperitoneal; details: in vivo
[2] = test system: Mus musculus; experiment: Teratogenic effect in SWV mouse assessed as fetuses with neural tube deffects at 325 mg/kg, ip administered on morning of day 8 of gestation; format: toxicity, organism-based; design: dose 325 mg/kg, route intraperitoneal; details: in vivo
[3] = test system: Mus musculus; experiment: Anticonvulsant activity in CF1 albino mouse assessed as inhibition of subcutaneous pentylenetetrazole-induced seizures at 100 mg/kg, ip after 0.5 hrs; format: functional, organism-based; design: dose 100 mg/kg
Outline: (§1)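 Adult male CF no. 1 albino mice (18-25 g) dosed ip with compound suspended in 0.5% methylcellulose (0.01 mL/g). Convulsant: pentylenetetrazol dissolved in 0.9% saline as a 0.85% solution for mice, given subcutaneously.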

[4] = test system: Mus musculus; experiment: Anticonvulsant activity in CF1 albino mouse assessed as inhibition of subcutaneous pentylenetetrazole-induced seizures at 100 mg/kg, ip after 4 hrs; format: functional, organism-based; design: dose 100 mg/kg; outline: as §1
[5] = species on record: Rattus norvegicus; experiment: Protective index, ratio of TD50 for rat to ED50 for maximal electroshock-induced rat seizure model
[6] = test system: Rattus norvegicus; experiment: Neurotoxicity in Sprague-Dawley rat assessed as motor impairment at 30 mg/kg, po after 0.25 to 4 hrs; details: in vivo
[7] = test system: Mus musculus; experiment: Neurotoxicity in CF1 albino mouse assessed as motor impairment at 30 mg/kg, ip after 4 hrs; format: toxicity, organism-based; design: dose 30 mg/kg, route intraperitoneal; details: in vivo
[8] = test system: Mus musculus; experiment: Teratogenic effect in SWV mouse assessed as live fetuses at 164 mg/kg, ip administered on morning of day 8 of gestation; format: toxicity, organism-based; design: dose 164 mg/kg, route intraperitoneal; details: in vivo
[9] = test system: Mus musculus; experiment: Anticonvulsant activity in CF1 albino mouse assessed as inhibition of subcutaneous pentylenetetrazole-induced seizures at 30 mg/kg, ip after 4 hrs; format: functional, organism-based; design: dose 30 mg/kg; outline: as §1
[10] = test system: Mus musculus; experiment: Anticonvulsant activity in CF1 albino mouse assessed as inhibition of maximal electroshock-induced seizures at 300 mg/kg, ip after 0.5 hrs; format: functional, organism-based; design: dose 300 mg/kg
Outline: (§2)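 Test compounds suspended in 0.5% methylcellulose and given ip to adult male CF no. 1 albino mice (18-25 g) at 0.01 mL/g body weight before maximal electroshock challenge.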

[11] = test system: Mus musculus; experiment: Teratogenic effect in SWV mouse assessed as live fetuses at 325 mg/kg, ip administered on morning of day 8 of gestation; format: toxicity, organism-based; design: dose 325 mg/kg, route intraperitoneal; details: in vivo
[12] = test system: Mus musculus; experiment: Neurotoxicity in CF1 albino mouse assessed as motor impairment at 100 mg/kg, ip after 4 hrs; format: toxicity, organism-based; design: dose 100 mg/kg, route intraperitoneal; details: in vivo
[13] = test system: Mus musculus; experiment: Anticonvulsant activity in CF1 albino mouse assessed as inhibition of maximal electroshock-induced seizures at 300 mg/kg, ip after 4 hrs; format: functional, organism-based; design: dose 300 mg/kg; outline: as §2
[14] = test system: Mus musculus; experiment: Anticonvulsant activity in CF1 albino mouse assessed as inhibition of maximal electroshock-induced seizures at 30 mg/kg, ip after 0.5 hrs; format: functional, organism-based; design: dose 30 mg/kg; outline: as §2
[15] = test system: Mus musculus; experiment: Anticonvulsant activity in CF1 albino mouse assessed as inhibition of maximal electroshock-induced seizures at 30 mg/kg, ip after 4 hrs; format: functional, organism-based; design: dose 30 mg/kg; outline: as §2
[16] = test system: Rattus norvegicus; experiment: Anticonvulsant activity in Sprague-Dawley rat assessed as inhibition of maximal electroshock-induced seizures at 30 mg/kg, po after 1 hr
[17] = test system: Mus musculus; experiment: Anticonvulsant activity in CF1 albino mouse assessed as inhibition of subcutaneous pentylenetetrazole-induced seizures at 30 mg/kg, ip after 0.5 hrs; format: functional, organism-based; design: dose 30 mg/kg; outline: as §1
[18] = test system: Mus musculus; experiment: Teratogenic effect in SWV mouse assessed as resorptions at 164 mg/kg, ip administered on morning of day 8 of gestation; format: toxicity, organism-based; design: dose 164 mg/kg, route intraperitoneal; details: in vivo
[19] = test system: Mus musculus; experiment: Anticonvulsant activity in CF1 albino mouse assessed as inhibition of subcutaneous pentylenetetrazole-induced seizures at 300 mg/kg, ip after 4 hrs; format: functional, organism-based; design: dose 300 mg/kg; outline: as §1
[20] = test system: Mus musculus; experiment: Teratogenic effect in SWV mouse assessed as resorptions at 325 mg/kg, ip administered on morning of day 8 of gestation; format: toxicity, organism-based; design: dose 325 mg/kg, route intraperitoneal; details: in vivo
[21] = test system: Mus musculus; experiment: Neurotoxicity in CF1 albino mouse assessed as motor impairment at 100 mg/kg, ip after 0.5 hrs; format: toxicity, organism-based; design: dose 100 mg/kg, route intraperitoneal; details: in vivo
[22] = test system: Mus musculus; experiment: Anticonvulsant activity in CF1 albino mouse assessed as inhibition of maximal electroshock-induced seizures at 100 mg/kg, ip after 0.5 hrs; format: functional, organism-based; design: dose 100 mg/kg; outline: as §2
[23] = test system: Mus musculus; experiment: Neurotoxicity in CF1 albino mouse assessed as motor impairment at 300 mg/kg, ip after 4 hrs; format: toxicity, organism-based; design: dose 300 mg/kg, route intraperitoneal; details: in vivo
[24] = test system: Mus musculus; experiment: Neurotoxicity in CF1 albino mouse assessed as motor impairment at 300 mg/kg, ip after 0.5 hrs; format: toxicity, organism-based; design: dose 300 mg/kg, route intraperitoneal; details: in vivo
[25] = test system: Rattus norvegicus; experiment: Anticonvulsant activity in Sprague-Dawley rat assessed as inhibition of maximal electroshock-induced seizures at 30 mg/kg, po after 15 mins
[26] = test system: Rattus norvegicus; experiment: Anticonvulsant activity in Sprague-Dawley rat assessed as inhibition of maximal electroshock-induced seizures at 30 mg/kg, po after 30 mins
[27] = test system: Rattus norvegicus; experiment: Anticonvulsant activity in po dosed rat assessed as inhibition of maximal electroshock-induced seizures
[28] = test system: Mus musculus; experiment: Anticonvulsant activity in CF1 albino mouse assessed as inhibition of subcutaneous pentylenetetrazole-induced seizures at 300 mg/kg, ip after 0.5 hrs; format: functional, organism-based; design: dose 300 mg/kg; outline: as §1
[29] = test system: Mus musculus; experiment: Teratogenic effect in SWV mouse assessed as live fetuses at 486 mg/kg, ip administered on morning of day 8 of gestation; format: toxicity, organism-based; design: dose 486 mg/kg, route intraperitoneal; details: in vivo
Outline: (§3)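 SWV inbred mice: two-month-old nulligravid females mated overnight with males and checked for vaginal plugs next morning; gestation onset taken as 10 p.m. the previous night. On gestation day 8.5 each dam got one ip injection, 0.55–2.7 mmol/kg, in 25% aqueous Cremophor EL (vehicle controls dosed alike), 10 μL/g body weight. Litters and implants tallied; resorptions and live fetuses reported as counts with percentages.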

[30] = test system: Mus musculus; experiment: Teratogenic effect in SWV mouse assessed as resorptions at 148 mg/kg, ip administered on morning of day 8 of gestation; format: toxicity, organism-based; design: dose 148 mg/kg, route intraperitoneal; details: in vivo; outline: as §3
[31] = test system: Mus musculus; experiment: Teratogenic effect in SWV mouse assessed as resorptions at 486 mg/kg, ip administered on morning of day 8 of gestation; format: toxicity, organism-based; design: dose 486 mg/kg, route intraperitoneal; details: in vivo; outline: as §3
[32] = test system: Mus musculus; experiment: Teratogenic effect in SWV mouse assessed as fetuses with neural tube deffects at 148 mg/kg, ip administered on morning of day 8 of gestation; format: toxicity, organism-based; design: dose 148 mg/kg, route intraperitoneal; details: in vivo
Outline: (§4)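 Two-month-old nulligravid SWV females were mated overnight and checked for vaginal plugs the next morning; gestation onset was set at 10 p.m. the previous night. On gestation day 8.5, each dam received a single ip injection (0.55-2.7 mmol/kg range) or vehicle (25% aqueous Cremophor EL) at 10 μL/g body weight. Litters were scored for implants, resorptions, live and dead fetuses, and fetuses with neural tube defects.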

[33] = test system: Mus musculus; experiment: Teratogenic effect in SWV mouse assessed as fetuses with neural tube deffects at 294 mg/kg, ip administered on morning of day 8 of gestation; format: toxicity, organism-based; design: dose 294 mg/kg, route intraperitoneal; details: in vivo; outline: as §4
[34] = test system: Mus musculus; experiment: Teratogenic effect in SWV mouse assessed as live fetuses at 148 mg/kg, ip administered on morning of day 8 of gestation; format: toxicity, organism-based; design: dose 148 mg/kg, route intraperitoneal; details: in vivo; outline: as §4
[35] = test system: Mus musculus; experiment: Teratogenic effect in SWV mouse assessed as fetuses with neural tube deffects at 486 mg/kg, ip administered on morning of day 8 of gestation; format: toxicity, organism-based; design: dose 486 mg/kg, route intraperitoneal; details: in vivo; outline: as §4
[36] = test system: Mus musculus; experiment: Teratogenic effect in SWV mouse assessed as resorptions at 729 mg/kg, ip administered on morning of day 8 of gestation; format: toxicity, organism-based; design: dose 729 mg/kg, route intraperitoneal; details: in vivo; outline: as §3
[37] = test system: Rattus norvegicus; experiment: Anticonvulsant activity in Sprague-Dawley rat assessed as inhibition of maximal electroshock-induced seizures at 30 mg/kg, po after 2 hrs
[38] = test system: Rattus norvegicus; experiment: Anticonvulsant activity in Sprague-Dawley rat assessed as inhibition of maximal electroshock-induced seizures at 30 mg/kg, po after 4 hrs
[39] = test system: Mus musculus; experiment: Teratogenic effect in SWV mouse assessed as resorptions at 294 mg/kg, ip administered on morning of day 8 of gestation; format: toxicity, organism-based; design: dose 294 mg/kg, route intraperitoneal; details: in vivo; outline: as §3
[40] = test system: Mus musculus; experiment: Teratogenic effect in SWV mouse assessed as live fetuses at 294 mg/kg, ip administered on morning of day 8 of gestation; format: toxicity, organism-based; design: dose 294 mg/kg, route intraperitoneal; details: in vivo; outline: as §4
[41] = test system: Mus musculus; experiment: Teratogenic effect in SWV mouse assessed as live fetuses at 729 mg/kg, ip administered on morning of day 8 of gestation; format: toxicity, organism-based; design: dose 729 mg/kg, route intraperitoneal; details: in vivo; outline: as §3

Compound | Activity [1] | Activity [3] | Activity [4] | Activity [7] | Activity [9] | Activity [10] | Activity [12] | Activity [13] | Activity [14] | Activity [15] | Activity [16] | Activity [17] | Activity [19] | Activity [21] | Activity [22] | Activity [23] | Activity [24] | ED50 [27] [mg/kg] | Activity [28] | other results
CCCC(C(=O)Nc1ccc(S(N)(=O)=O)cc1)C(C)C (stereo not given) | Non-toxic | inactive | inactive | Non-toxic | inactive | Active | Non-toxic | Active | inactive | inactive | Active | inactive | inactive | Non-toxic | inactive | Non-toxic | Non-toxic | 41.5 | inactive | Activity [2]: 2%; Ratio TD50/ED50 [5]: >12; Activity [6]: Non-toxic; Activity [8]: 100%; Activity [11]: 64.6%; Activity [18]: 10.3%; Activity [20]: 35.4%; Activity [25]: inactive; Activity [26]: inactive
CCCC(C)C(=O)Nc1ccc(S(N)(=O)=O)cc1 (stereo not given) | Non-toxic | inactive | inactive | Non-toxic | inactive | Active | Non-toxic | Active | inactive | inactive | Active | inactive | inactive | Non-toxic | inactive | Non-toxic | Non-toxic | 10.8 | inactive | Activity [29]: 41.7%; Activity [30]: 10%; Activity [31]: 58.3%; Activity [32]: 3.2%; Activity [33]: 5.6%; Activity [34]: 90%; Activity [35]: 17%; Activity [36]: 92.5%; Activity [37]: Active; Activity [38]: Active; Activity [39]: 34.8%; Activity [40]: 65.2%; Activity [41]: 7.5%
